Here are results for 3 compounds from paper PMC13094344 (ACS chemical neuroscience, 2017).

SMILES strings stand for the structures.

Assay [1] has as its target T1, CB1R (Mus musculus, UniProt P47746). The experiment in a line: Electrically-evoked contractions of mouse isolated vas deferens.
The target in a further assay is hCB2R (Homo sapiens, UniProt P34972). The experiment in a line: [3H]CP55,940 binding to CHO-hCB2R membranes. The settings on record: data not shown. The essentials:
(§1)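 Filtration displacement assay with 0.7 nM [3H]CP55,940 in 50 mM Tris-HCl/50 mM Tris-base, 0.1% BSA, pH 7.4, run 60 min at 37 °C. Membranes were from CHO cells stably expressing hCB2R (50 µg protein) or from mouse whole brain. Test compound was added from 10 mM DMSO stock (0.1% DMSO final). Nonspecific binding used 1 µM unlabelled CP55,940; radioactivity was counted by liquid scintillation.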

Assay [2] concerns the target T1, CB1R. The assay can be described thus: [3H]CP55,940 binding to mouse brain membranes. The settings on record: 1 nM – 10 μM. The essentials:
as §1

The target in assay [3] is T2, hCB1R (Homo sapiens, UniProt P21554). The assay can be described thus: Arrestin2 recruitment to hCB1R-GFP2 by BRET2. Format: cell-based. To be noted: for Arrestin2 recruitment by the compound alone: 1 nM – 10 μM, HEK293A or Neuro2a cells; for Log(αβ) / α (affinity modulation) / β (efficacy modulation) / τB (modulator efficacy): BRETEff, HEK293A, ± SD; for Log(αβ) / α (affinity modulation) / β (efficacy modulation): CP55,940 as agonist; for τB (modulator efficacy): fraction of the efficacy of CP55,940.
T2 sequence (P21554 whole entry): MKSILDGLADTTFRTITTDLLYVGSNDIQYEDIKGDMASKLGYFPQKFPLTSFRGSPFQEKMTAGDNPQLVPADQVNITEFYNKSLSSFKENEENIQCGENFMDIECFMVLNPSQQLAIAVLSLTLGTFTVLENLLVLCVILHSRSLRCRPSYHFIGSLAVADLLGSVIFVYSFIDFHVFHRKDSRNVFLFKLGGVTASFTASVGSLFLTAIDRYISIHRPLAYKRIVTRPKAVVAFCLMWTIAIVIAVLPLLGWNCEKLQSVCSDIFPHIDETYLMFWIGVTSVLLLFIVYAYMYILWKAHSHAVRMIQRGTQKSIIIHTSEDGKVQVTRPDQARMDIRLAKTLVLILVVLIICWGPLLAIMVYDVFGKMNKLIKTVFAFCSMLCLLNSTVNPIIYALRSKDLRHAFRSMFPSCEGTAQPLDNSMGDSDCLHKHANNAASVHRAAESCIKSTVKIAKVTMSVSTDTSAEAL

In assay [4] the target is T2, hCB1R. The experiment in a line: cAMP luciferase reporter assay in HEK-CRE cells transfected with hCB1R-GFP2. Format: cell-based. To be noted: for Log(αβ) / α (affinity modulation) / β (efficacy modulation): CP55,940 as agonist, ± SD; for τB (modulator efficacy): fraction of the efficacy of CP55,940, ± SD. Background: A reporter such as luciferase makes a cellular process visible.

Assay [5] addresses T2, hCB1R. The assay can be described thus: ERK1/2 phosphorylation, In-cell western. The class given is cell-based. To be noted: 1 nM – 10 μM; HEK293A and Neuro2a cells.
The target in assay [6] is T2, hCB1R. The experiment in a line: PLCβ3 phosphorylation, In-cell western. The settings on record: 1 nM – 10 μM; HEK293A and Neuro2a cells. Format: cell-based.
For assay [7], the system named is hCB1R. The assay can be described thus: Induced signaling bias, cAMP inhibition versus arrestin2 recruitment, ΔLog. The settings on record: CP55,940, 95% CI; for ΔLog(αβ): cAMP versus arrestin2 (BRET2); for Induced Bias: toward inhibition of cAMP production over arrestin2 recruitment. Format: cell-based, human. The gist of the method: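 Arrestin2 arm: HEK293A cells were transfected with hCB1R-GFP2 and arrestin2-Rluc. Cells were suspended in BRET buffer 48 h later and read by BRET2 (coelenterazine 400a 50 μM; emissions 405/510 nm). cAMP arm: HEK-CRE cells carried hCB1R-GFP2 and were read by luciferase reporter in 10 µM forskolin. CP55,940 1 nM–10 µM ± test compound 1 nM–10 µM, 0.1% DMSO. Data were fit to an allosteric binding plus Black-Leff operational model, with four independent estimates.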
(Arrestin recruitment assays detect the binding of arrestin to an activated receptor.)

Assay [8] addresses T2, hCB1R. The experiment in a line: [3H]CP55,940 binding to CHO-hCB1R membranes. The settings on record: 10 μM.

T1 sequence (P47746 whole entry): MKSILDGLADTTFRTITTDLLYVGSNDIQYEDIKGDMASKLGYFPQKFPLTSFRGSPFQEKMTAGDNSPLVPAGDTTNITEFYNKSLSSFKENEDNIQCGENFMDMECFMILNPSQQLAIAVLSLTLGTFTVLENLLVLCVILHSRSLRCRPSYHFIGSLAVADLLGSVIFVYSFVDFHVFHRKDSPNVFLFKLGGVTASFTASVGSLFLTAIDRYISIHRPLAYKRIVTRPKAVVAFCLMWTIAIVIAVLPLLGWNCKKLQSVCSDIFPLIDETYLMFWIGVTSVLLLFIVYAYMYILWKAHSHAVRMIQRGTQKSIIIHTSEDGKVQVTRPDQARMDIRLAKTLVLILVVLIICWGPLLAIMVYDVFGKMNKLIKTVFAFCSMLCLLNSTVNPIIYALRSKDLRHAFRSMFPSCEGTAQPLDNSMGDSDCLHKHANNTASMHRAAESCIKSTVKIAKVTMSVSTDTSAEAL
Chain of hCB2R (P34972 whole entry): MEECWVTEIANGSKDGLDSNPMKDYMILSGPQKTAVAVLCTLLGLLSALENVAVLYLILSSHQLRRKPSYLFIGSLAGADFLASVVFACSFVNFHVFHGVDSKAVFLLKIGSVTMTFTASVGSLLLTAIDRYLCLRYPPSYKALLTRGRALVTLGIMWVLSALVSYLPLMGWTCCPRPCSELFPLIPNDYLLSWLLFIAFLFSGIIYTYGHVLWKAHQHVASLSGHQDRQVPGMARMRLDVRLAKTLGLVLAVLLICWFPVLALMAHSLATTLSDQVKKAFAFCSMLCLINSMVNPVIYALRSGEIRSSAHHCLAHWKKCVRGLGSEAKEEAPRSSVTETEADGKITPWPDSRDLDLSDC

For the compound `O=[N+]([O-])CC(c1ccccc1)c1c(-c2ccccc2)[nH]c2ccccc12` (centres unmarked) [GAT211], on CB1R [1] (1 nM up to 10 μM, n=6, data not shown), the “Effect by itself on electrically-evoked contractions” value is reported as “no statistically significant effect”. Also, the “Effect on AEA-induced inhibition of electrically-evoked contractions” value at CB1R [1] (1 μM modulator, AEA 10 and 100 nM) was “potentiated”. In addition, the “Increase of [3H]CP55,940 binding to hCB2R” value at hCB2R (10 μM) is recorded as 29%. In addition, the “Effect on [3H]CP55,940 binding to hCB2R” value at hCB2R (up to 1 μM) is “no effect”. Besides, the “Effect on [3H]CP55,940 binding to mouse brain membranes” value on CB1R [2] is listed as “enhanced”. Besides, at hCB1R [3], the “Arrestin2 recruitment by the compound alone” value (from here on “Arrestin2 recruitment”) was “increased arrestin2 recruitment in a concentration-dependent manner”, the “Log(αβ)” value is 1.35 ± 0.04, the “α (affinity modulation)” value is 24 ± 2.83 and the “β (efficacy modulation)” value is listed as 0.95 ± 0.06. Also, the “τB (modulator efficacy)” value on hCB1R [3] was found to be 0.15 ± 0.03. Also, on hCB1R [4], the “Log(αβ)” value amounted to 1.37 ± 0.06, the “α (affinity modulation)” value was determined as 21 ± 2, the “β (efficacy modulation)” value stood at 1.13 ± 0.19 and the “τB (modulator efficacy)” value came out at 0.19 ± 0.08. Moreover, at hCB1R [5], the “ERK phosphorylation by the compound alone” value (from here on “ERK phosphorylation”) was “increased”. The “PLCβ3 phosphorylation by the compound alone” value (“PLCβ3 phosphorylation” below) on hCB1R [6] was “increased”. Moreover, in the assay with hCB1R [7], the “ΔLog(αβ)” value is recorded as 0.01 (−0.18 – 0.21) and the “Induced Bias” value is given as “n.s”.

As for `O=[N+]([O-])C[C@H](c1ccccc1)c1c(-c2ccccc2)[nH]c2ccccc12` [GAT228], the “Effect on [3H]CP55,940 binding” value on hCB1R [8] is given as “weak PAM effect”. Besides, at hCB1R [3], the “Arrestin2 recruitment” value was “increased arrestin2 recruitment in a concentration-dependent manner”, the “Log(αβ)” value came out at 0.21 ± 0.10, the “α (affinity modulation)” value worked out at 2.5 ± 0.58 and the “β (efficacy modulation)” value was determined as 0.68 ± 0.09. The “τB (modulator efficacy)” value at hCB1R [3] is recorded as 0.19 ± 0.04. In addition, at hCB1R [4], the “Log(αβ)” value is given as −0.06 ± 0.36, the “α (affinity modulation)” value came out at 1.08 ± 0.34, the “β (efficacy modulation)” value came to 0.95 ± 0.5 and the “τB (modulator efficacy)” value is given as 0.15 ± 0.06. Also, the “ERK phosphorylation” value at hCB1R [5] is given as “increased”. Moreover, the “PLCβ3 phosphorylation” value on hCB1R [6] was “increased”. In the assay on hCB1R [7], the “ΔLog(αβ)” value is listed as −0.27 (−0.40 – −0.09) and the “Induced Bias” value is reported as 0.54 (0.35 – 0.81).

Regarding `O=[N+]([O-])C[C@@H](c1ccccc1)c1c(-c2ccccc2)[nH]c2ccccc12` [GAT229], on hCB1R [3], the “Arrestin2 recruitment” value is listed as “no effect”, the “Log(αβ)” value came out at 0.97 ± 0.14, the “α (affinity modulation)” value was 4.25 ± 1.5 and the “β (efficacy modulation)” value came out at 2.3 ± 0.38. Moreover, the “τB (modulator efficacy)” value at hCB1R [3] is 0. Further, at hCB1R [4], the “Log(αβ)” value is listed as 1.3 ± 0.35, the “α (affinity modulation)” value was determined as 2.25 ± 1.26, the “β (efficacy modulation)” value is recorded as 10.75 ± 4.43 and the “τB (modulator efficacy)” value is 0. Besides, the “ERK phosphorylation” value at hCB1R [5] was “without effect”. The “PLCβ3 phosphorylation” value on hCB1R [6] is reported as “without effect”. The “ΔLog(αβ)” value in the assay with hCB1R [7] is listed as 0.34 (0.14 – 0.54).
